Measurements reported in paper PMC9122039 (Chembiochem : a European journal of chemical biology, 2022).
Where a SMILES comes first, the peptide text is derived from it. The star is where a group is joined. Cbz = O=C(OCc1ccccc1)*

How the values were obtained:
Assay type in all cases: cell-based
[1] = tested on: proteasome (β2 and β5 subunits) in HEK-293T cells; settings: then 3 at 500 nM 1 h; for increase of proteasome labeling over DMSO treated samples: modulator 25 μM 1 h; for effect of inhibitor on labeling by 3: inhibitor at two concentrations 1 h; for change of proteasome activity: modulator 5 μM 1 h
In short: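 HEK-293T cells pre-treated 1 h with the test compound (stimulators and inhibitors, each at two concentrations) or DMSO. BODIPY-epoxomicin probe then added at 500 nM for 1 h (2 h total). Proteasome bound by the probe is resolved by SDS-PAGE and in-gel fluorescence is scanned. β2 and β5 band signals are quantified and normalised to DMSO; error bars are standard deviation.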

[2] = tested on: proteasome in HEK-293T cells; assay: Confocal microscopy with probe 3; settings: modulator 25 μM 1 h, then 3 at 500 nM 1 h, PBS wash
In short: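 HEK-293T cells on poly-D-lysine-coated glass coverslip chambers; test compound (proteasome stimulator or inhibitor) at 25 μM for 1 h, then BODIPY-epoxomicin probe at 500 nM for another hour. PBS wash removes extracellular or unbound probe. Controls: DMSO plus probe (basal activity) and DMSO without probe. Imaged by confocal in bright field and BodipyFL green channel, with overlay.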

[3] = tested on: proteasome in HEK-293T cells; assay: Flow cytometry with probe 3; settings: modulator 1 h, then 3 for 1 h, rinsed with PBS
In short: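 HEK-293T cells get the test compound (stimulator or inhibitor) for 1 h. The BODIPY-epoxomicin probe is then added and incubated another hour. Cells are pelleted and rinsed with PBS to remove unreacted probe. Probe fluorescence is measured by flow cytometry against DMSO-treated samples.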

| Compound | increase of proteasome labeling over DMSO treated samples [1] | effect of inhibitor on labeling by 3 [1] | change of intracellular fluorescent signal of 3 (confocal microscopy) [2] | change of fluorescent signal of 3 over DMSO treated samples (flow cytometry) [3] | change of proteasome activity [1] |
| --- | --- | --- | --- | --- | --- |
| CCCCC/C=C\C/C=C\C/C=C\C/C=C\CCCC(=O)Nc1ccc(O)cc1 [AM-404] | at least 40% |  |  |  |  |
| CC(C)C[C@@H](C=O)NC(=O)[C@H](CC(C)C)NC(=O)[C@H](CC(C)C)NC(=O)OCc1ccccc1 [MG-132] (Cbz-Leu-Leu-Leu-aldehyde) |  | prevented the binding of (3) | significantly decreased the signal | decrease |  |
| Clc1ccc(COC(Cn2ccnc2)c2ccc(Cl)cc2Cl)c(Cl)c1 (stereo not drawn) [MO, Miconazole] | at least 40% |  | remarkable increase in fluorescent signal | increase | significant increase in activity |
| CN1CCN(CCCN2c3ccccc3Sc3ccc(C(F)(F)F)cc32)CC1 [TFP, trifluoperazine] | at least 40% |  |  | increase | significant increase in activity |
| epoxomicin |  | prevented the binding of (3) |  |  |  |
